Results: ChEMBL document CHEMBL1275448, “Identification of a novel multidrug efflux pump of Mycobacterium tuberculosis” (2008)
In brackets after ≈: the same amount, converted by molar mass.

What follows are compounds tested on Mycolicibacterium smegmatis (assay: Antimicrobial activity against wild-type Mycobacterium smegmatis SMR5 by microplate Alamar blue assay).
Assay type: functional
Procedure, shortened: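 M. smegmatis SMR5 carried either control plasmid pMS2 or rv0194 expression vector pML655. Cells were grown at 37°C in Middlebrook 7H9 with 0.2% glycerol and 0.05% Tween 80, then tested by microplate Alamar blue assay. MIC was the lowest antibiotic concentration reducing culture viability by ≥90%, read by fluorescence (ex 530/em 590 nm, room temperature).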

Row | SMILES | MIC
1 | CC1(C)S[C@@H]2[C@H](NC(=O)[C@H](N)c3ccccc3)C(=O)N2[C@H]1C(=O)O [AMPICILLIN] | 125 µg/mL (≈ 358 µM)
2 | O=C(N[C@H](CO)[C@H](O)c1ccc([N+](=O)[O-])cc1)C(Cl)Cl [CHLORAMPHENICOL] | 32 µg/mL (≈ 99 µM)
3 | CC[C@H]1OC(=O)[C@H](C)[C@@H](O[C@H]2C[C@@](C)(OC)[C@@H](O)[C@H](C)O2)[C@H](C)[C@@H](O[C@@H]2O[C@H](C)C[C@H](N(C)C)[C@H]2O)[C@](C)(O)C[C@@H](C)C(=O)[C@H](C)[C@@H](O)[C@]1(C)O [ERYTHROMYCIN] | 2.5 µg/mL (≈ 3.41 µM)
4 | CO[C@@H]1[C@@H](OC(N)=O)[C@@H](O)[C@H](Oc2ccc3c(O)c(NC(=O)c4ccc(O)c(CC=C(C)C)c4)c(=O)oc3c2C)OC1(C)C [NOVOBIOCIN] | 4 µg/mL (≈ 6.53 µM)
5 | CN(C)[C@@H]1C(O)=C(C(N)=O)C(=O)[C@@]2(O)C(O)=C3C(=O)c4c(O)cccc4[C@@](C)(O)[C@H]3C[C@@H]12 [TETRACYCLINE] | 0.3 µg/mL (≈ 0.675 µM)
6 | CN[C@H](CC(C)C)C(=O)N[C@H]1C(=O)N[C@@H](CC(N)=O)C(=O)N[C@H]2C(=O)N[C@H]3C(=O)N[C@H](C(=O)N[C@H](C(=O)O)c4cc(O)cc(O)c4-c4cc3ccc4O)[C@H](O)c3ccc(c(Cl)c3)Oc3cc2cc(c3O[C@@H]2O[C@H](CO)[C@@H](O)[C@H](O)[C@H]2O[C@H]2C[C@](C)(N)[C@H](O)[C@H](C)O2)Oc2ccc(cc2Cl)[C@H]1O [VANCOMYCIN] | 1.25 µg/mL (≈ 0.863 µM)
